The values that follow come from ChEMBL document CHEMBL1142952, “Design, synthesis, and activity of 2-imidazol-1-ylpyrimidine derived inducible nitric oxide synthase dimerization inhibitors” (J Med Chem, 2007).

Data set [1] addresses Nitric oxide synthase, inducible (Homo sapiens, UniProt P35228). Put plainly: Inhibition of cytokine-induced iNOS expressed in human A172 cells assessed as inhibition of NO formation. The data set is classed as cell-based, A 172.
In data set [2] the target is Nitric oxide synthase, inducible (Rattus norvegicus) (UniProt Q06518). Put plainly: Activity against rat cerebellum iNOS upto 1 uM.
Nitric oxide synthase, inducible (Rattus norvegicus), sequence (Q06518 whole entry): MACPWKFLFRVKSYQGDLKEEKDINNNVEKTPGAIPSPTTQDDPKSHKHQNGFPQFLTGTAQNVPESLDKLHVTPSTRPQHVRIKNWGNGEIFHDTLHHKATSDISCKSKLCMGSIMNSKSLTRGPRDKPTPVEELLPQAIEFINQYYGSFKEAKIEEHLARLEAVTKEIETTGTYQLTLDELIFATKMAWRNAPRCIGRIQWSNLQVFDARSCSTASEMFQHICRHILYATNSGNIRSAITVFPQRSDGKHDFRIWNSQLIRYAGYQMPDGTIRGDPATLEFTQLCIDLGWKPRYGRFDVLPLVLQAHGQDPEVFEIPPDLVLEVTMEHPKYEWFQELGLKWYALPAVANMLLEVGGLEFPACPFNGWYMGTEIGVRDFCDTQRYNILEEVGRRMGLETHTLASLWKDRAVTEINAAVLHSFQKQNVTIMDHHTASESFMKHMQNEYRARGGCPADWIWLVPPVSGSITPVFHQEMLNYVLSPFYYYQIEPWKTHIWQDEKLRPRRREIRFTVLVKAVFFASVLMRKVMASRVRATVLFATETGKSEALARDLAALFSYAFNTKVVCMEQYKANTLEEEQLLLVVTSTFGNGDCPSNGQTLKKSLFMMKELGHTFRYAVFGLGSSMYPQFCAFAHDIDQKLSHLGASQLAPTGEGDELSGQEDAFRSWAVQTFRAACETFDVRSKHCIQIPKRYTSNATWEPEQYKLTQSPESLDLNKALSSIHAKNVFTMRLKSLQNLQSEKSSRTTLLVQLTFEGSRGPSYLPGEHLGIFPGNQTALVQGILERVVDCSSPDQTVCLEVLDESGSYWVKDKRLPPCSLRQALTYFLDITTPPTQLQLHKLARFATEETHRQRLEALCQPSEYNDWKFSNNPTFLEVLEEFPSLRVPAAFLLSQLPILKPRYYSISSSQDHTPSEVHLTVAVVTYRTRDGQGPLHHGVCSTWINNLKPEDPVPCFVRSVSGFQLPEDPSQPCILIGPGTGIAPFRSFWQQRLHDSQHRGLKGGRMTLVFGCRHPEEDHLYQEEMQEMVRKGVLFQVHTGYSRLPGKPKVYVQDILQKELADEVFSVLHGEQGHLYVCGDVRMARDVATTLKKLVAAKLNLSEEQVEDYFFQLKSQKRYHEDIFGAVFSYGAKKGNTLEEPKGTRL
Data set [3] can be described thus: Inhibition of vaccinia virus system-induced human NOS expressed in BSC1 cells. The data set is classed as cell-based. To be noted: bsc-1.
Data set [4] in a line: Inhibition of tetracycline system-induced human NOS expressed in SF9 cells. The procedure, abridged: (§1)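 SF9 cells carrying a tetracycline-induced system expressing one NOS isoform (iNOS, ecNOS or bcNOS); cellular NO formation inhibition measured, compounds up to 10 µM.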
In data set [5] the test system is BSC-1. As to the kind of experiment: Selectivity ratio, IC50 for ecNOS/IC50 for iNOS using vaccinia virus-induced system in BSC1 cells. The data set is classed as cell-based. To be noted: Homo sapiens. The procedure, abridged:
(§2)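 For each compound, the IC50 against bcNOS (b/i) or ecNOS (e/i) is divided by the iNOS IC50 from the same BSC-1 vaccinia system.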

For data set [6], the system named is BSC-1. As to the kind of experiment: Selectivity ratio, IC50 for bcNOS/IC50 for iNOS using vaccinia virus-induced system in BSC1 cells. The data set is classed as cell-based. To be noted: Homo sapiens. The procedure, abridged:
as §2

In data set [7] the test system is Sf9. Put plainly: Selectivity ratio, IC50 for ecNOS/IC50 for iNOS using tetracycline-induced system in SF9 cells. The data set is classed as cell-based. To be noted: Homo sapiens. The essentials:
as §1

The test system of data set [8] is Sf9. As to the kind of experiment: Selectivity ratio, IC50 for bcNOS/IC50 for iNOS using tetracycline-induced system in SF9 cells. The data set is classed as cell-based. To be noted: Homo sapiens. The essentials: as §1
The nature of data set [9]: Clearance in dog at 3 mg/kg. The data set is classed as ADME, organism-based, Canis lupus familiaris. More on the design: dose 3 mg/kg. The following applies: in vivo.
A short description of data set [10]: Bioavailability in dog at 3 mg/kg, po. The data set is classed as ADME, organism-based, Canis lupus familiaris. The following applies: in vivo.
A further data set relates to Rattus norvegicus. Put plainly: Amelioration of adjuvant-induced arthritis in sc dosed Lewis rat. The data set is classed as functional, organism-based. The procedure, abridged:
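Adult male Lewis rats immunized intradermally at the proximal tail with Mycobacterium butyricum in incomplete Freund's adjuvant (10 mg/mL, 0.1 mL). Starting the next day, dosed subcutaneously at 3, 10 or 30 mg/kg or vehicle twice daily (12 h apart); naive group untreated; 10 rats per group. Weighed and clinically scored (0-4 per limb) 3 times weekly; radiological scoring; sacrifice at day 34-35.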

The nature of data set [11]: Half life in rat at 10 mg/kg, iv. The data set is classed as ADME, organism-based. More on the design: dose 10 mg/kg, route intravenous. To be noted: in vivo.
Data set [12] can be described thus: Bioavailability in po and iv dosed rat 10 mg/kg, po. The data set is classed as ADME, organism-based. To be noted: in vivo.
Data set [13] is described as follows: Half life in dog at 3 mg/kg, iv. The data set is classed as ADME, organism-based, Canis lupus familiaris. More on the design: dose 3 mg/kg, route intravenous. To be noted: in vivo.

Activity calls are given as the source filed them.

Nitric oxide synthase, inducible, sequence (P35228 whole entry): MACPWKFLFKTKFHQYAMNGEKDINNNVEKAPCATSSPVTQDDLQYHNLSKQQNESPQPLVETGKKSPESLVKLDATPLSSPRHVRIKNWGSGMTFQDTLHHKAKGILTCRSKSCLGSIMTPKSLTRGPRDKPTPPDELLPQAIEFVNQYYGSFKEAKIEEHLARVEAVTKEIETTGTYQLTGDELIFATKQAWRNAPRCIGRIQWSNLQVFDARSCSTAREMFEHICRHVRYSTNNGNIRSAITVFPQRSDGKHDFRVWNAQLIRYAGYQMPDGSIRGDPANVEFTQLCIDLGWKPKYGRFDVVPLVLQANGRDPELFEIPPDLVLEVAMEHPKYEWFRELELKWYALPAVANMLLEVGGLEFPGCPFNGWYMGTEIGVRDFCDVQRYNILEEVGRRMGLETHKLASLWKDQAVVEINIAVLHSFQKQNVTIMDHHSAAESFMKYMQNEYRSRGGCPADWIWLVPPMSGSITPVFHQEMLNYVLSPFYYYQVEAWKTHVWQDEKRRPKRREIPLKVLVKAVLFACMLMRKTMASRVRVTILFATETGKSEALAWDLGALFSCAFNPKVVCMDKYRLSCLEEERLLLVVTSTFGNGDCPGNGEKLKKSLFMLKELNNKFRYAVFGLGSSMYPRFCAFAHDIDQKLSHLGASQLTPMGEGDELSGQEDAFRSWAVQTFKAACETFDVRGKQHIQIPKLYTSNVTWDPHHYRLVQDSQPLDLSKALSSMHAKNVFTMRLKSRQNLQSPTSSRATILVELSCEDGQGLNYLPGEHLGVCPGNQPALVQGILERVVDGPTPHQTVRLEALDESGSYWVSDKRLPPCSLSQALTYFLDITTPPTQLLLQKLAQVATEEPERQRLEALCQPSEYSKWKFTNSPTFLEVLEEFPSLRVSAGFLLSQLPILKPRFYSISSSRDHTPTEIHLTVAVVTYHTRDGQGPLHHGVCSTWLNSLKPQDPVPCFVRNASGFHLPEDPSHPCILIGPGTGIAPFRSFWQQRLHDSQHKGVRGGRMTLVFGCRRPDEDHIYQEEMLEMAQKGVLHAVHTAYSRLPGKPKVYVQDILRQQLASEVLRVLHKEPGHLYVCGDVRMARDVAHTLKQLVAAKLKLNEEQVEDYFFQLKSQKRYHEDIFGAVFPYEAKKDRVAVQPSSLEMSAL

On to `COC(=O)N1CCN(c2ccnc(-n3ccnc3)n2)[C@@H](CC(=O)NCc2ccc3c(c2)OCO3)C1`, for which the IC50 in [1] was determined as 0.24 nM; in data set [3], 18 nM; in data set [4], 10 nM. For the same molecule, in data set [2], the outcome was inactive. In addition, the Ratio IC50 in the data set on BSC-1 [5] was 1100; in the data set with BSC-1 [6] it was 6; in the data set with Sf9 [7], 32; in the data set on Sf9 [8], 16.

The molecule `Cc1cc(N2CCC[C@@H]2C(=O)NCCc2ccc3c(c2)OCO3)nc(-n2ccnc2)n1` had a clearance in data set [9] of 4.5 mL/min/kg. Besides, the bioavailability in data set [10] worked out at 71%; in data set [12], 21%. Further, the result (in the data set with Rattus norvegicus; in [2]) was inactive. The IC50 in data set [1] stood at 0.29 nM; in [3] it was 20 nM; in data set [4], 14 nM. Further, the Ratio IC50 with BSC-1 [5] was above 5000; in the data set on BSC-1 [6], 62; with Sf9 [7], 540; in the data set with Sf9 [8] it was 327. For the same molecule, the figures for the half-life in [11] and in [13] were 0.7 h and 2.5 h, respectively.

Regarding `COC(=O)N1CCN(c2ccnc(-n3ccnc3)n2)C(CC(=O)NCc2ccc3c(c2)OCO3)C1` (stereo not given), the 50% inhibitory concentration (IC50) in [1] turned out to be 0.38 nM; in data set [3] it was 24 nM; in data set [4] it was 12 nM. Also, in data set [2], the outcome was inactive. Further, the Ratio IC50 with BSC-1 [5] turned out to be 1700; with BSC-1 [6] it was 5; in the data set with Sf9 [7], 82; in the data set on Sf9 [8], 25.
